According to ChEMBL document CHEMBL4513216, “Probing the Open Global Health Chemical Diversity Library for Multistage-Active Starting Points for Next-Generation Antimalarials” (ACS Infect Dis, 2020):

experiment: Toxicity liver stage against HepG2, at 10uM; assay type: cell-based; parameters: test concentration 10 uM, cell line HepG2-A16-CD81EGFP; details: human, HepG2-A16-CD81EGFP cells; read-out: INHIBITION
In short: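 Uninfected HepG2-A16-CD81EGFP cells, 3 × 10^3 per well, 1536-well, plated on prespotted compound at 10 μM final, parasite-free screening media added to match infected plates; puromycin 10 μM positive, DMSO 0.5% negative; run in parallel with 48 h PbLuc assay at 37 °C, 5% CO2; viability by CellTiter-Glo luminescence, normalized to controls.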

Compound | cytotoxicity at 10 µM [%]
CC(C)NC(=O)CCC(=O)N1CCC(c2noc3cc(F)ccc23)CC1 | 2.13
Cc1cc(-c2nn3c(C4CCC4)nnc3s2)on1 | -5.65
O=C(Nc1cccnc1)C1CN(C(=O)c2ccc3c(c2)OCO3)C1 | -11.7
COc1ncc(NS(=O)(=O)c2cccc(C)c2)c(OC)n1 | 10.4
Cc1c(Cl)cccc1S(=O)(=O)N1CCC(S(=O)(=O)c2nncn2C)CC1 | 1.06
CC(=O)N1CCc2nc(N3CCCC3)nc(C)c2C1 | -0.567
COc1ccc(CC(=O)N2CCc3nc(C(=O)N(C)C)sc3CC2)cc1 | 15.8
Cc1noc(C[C@@H]2COC[C@H]3CN(C(=O)C4=CCCC4)C[C@@H]23)n1 | -0.91
CCOCc1cnc2n1CCN(C(=O)Cc1cccs1)C2C (centres undefined) | 8.04
CNC(=O)N1CCN(C(=O)C(C)C)CC2(CC(=O)N(C)C2)C1 (centres undefined) | 7.43
O=C(NCC1CCN(Cc2ccsc2)CC1)NC1CC1 | 6.82
CN1CCC(C(=O)N2CCC(c3ccc4c(N)n[nH]c4n3)CC2)CC1 | 2.43
CC1(C(=O)N2CCSCC2)CNCCO1 (centres undefined) | 4.79
Cc1nn(C)c(C)c1-c1cncc(C2CCN(S(C)(=O)=O)CC2)n1 | 8.88
COc1ccc(Cl)cc1CS(=O)(=O)Cc1noc(C)n1 | 2.32
COc1cccc(C2(C(=O)NC3CCc4nccn4C3)CCCC2)c1 (centres undefined) | 2.74
CC(c1ccncc1)N(C)C(=O)NCCOc1ccc(C#N)cc1 (centres undefined) | -15.5
CC(C)(C)OC(=O)N1CCC(NC2CCS(=O)(=O)C2)CC1 (centres undefined) | -6.72
O=C(c1cccc(F)c1F)N1CCn2c(nnc2C(F)(F)F)C1 | -8.22
COCCc1nc(-c2cnn3c(C)cc(C)nc23)no1 | 2.49
CC(C)(O)CN1CCN(C(=O)c2cccn2Cc2cccnc2)CC1 | -0.787
CC(=O)Nc1ccc(CNc2cccc(CS(C)(=O)=O)c2)cc1 | -6.91

Compound | cytotoxicity at 10 µM [%]
CCCC(NC(=O)c1cc(C)ccc1O)c1nnn[nH]1 (centres undefined) | -3.26
CCc1nc(NS(=O)(=O)c2cc(C)c(F)cc2Cl)no1 | 15.8
Cc1cnn(CCNCc2ccc(OCc3ccccn3)cc2)c1 | 0.686
O=C(NCCCn1cccn1)C1(c2cccc(Cl)c2)CC1 | 17.9
CC1(NC(=O)Cc2csc(-c3ccccc3Cl)n2)CCS(=O)(=O)C1 (centres undefined) | -9.81
Cc1cc(C(=O)NC2CC(=O)N(C(C)C)C2=O)c(C)n1C(C)C (centres undefined) | -9.13
CCSCCC(C)N(C)C(=O)c1ccc2nncn2c1 (centres undefined) | -5.4
CCNC(=O)N1CCC(NC(=O)NCCCc2cccc(F)c2)C1 (centres undefined) | -47.5
Cn1cc(S(=O)(=O)N2CCC(OCCCc3ccccc3)C2)cn1 (centres undefined) | 8.93
CCCNC(=O)CNc1ccccc1OCCC(=O)OC | 8.95
O=C(NCC1(c2ccc(F)cc2)CCC1)N1CCC2(CCOCC2)C1 | 3.73
CCN(C(=O)CNC1CCc2ncnn2C1)C1=CCCCC1 (centres undefined) | 0.701
O=C(NCC1(O)CCOC1)NCC1(c2ccccc2Cl)CCC1 (centres undefined) | -50.8
COc1ccnc(N2CCN(C(=O)CCc3cnn(C)c3)CC2)n1 | 8.72
Cn1ncnc1NS(=O)(=O)c1ccccc1 | 8.26
Cc1nc(C2(NCC(=O)NC(=O)NCc3cccs3)CCCCC2)no1 | -9.52
CCC(=O)N1CCC2(C=C(C(=O)N3CCCC3)c3ccccc32)CC1 | -92.8
Cc1cc(CN2CC[C@@H]3O[C@@H](c4nnc(C)o4)C[C@H]3C2)no1 | -103
O=C(C1CCOC1)N1C[C@H]2CN(Cc3cccc(F)c3)C(=O)[C@H]2C1 (some centres undefined) | -106
O=C(O)c1cc(-c2ccncc2)cc(S(=O)(=O)N2CCSCC2)c1 | 3.26
O=S(=O)(NCc1ccccc1)Nc1ccc(-n2cncn2)cc1 | 4.44
CN1CCC(NCC2(O)CCCN(Cc3ccccc3F)C2=O)CC1 (centres undefined) | -12.2

Compound | cytotoxicity at 10 µM [%]
CCc1cc(N2CCC(N3CCSCC3)CC2)n2nccc2n1 | 0.998
CC[C@H]1COCCN1C(=O)CCCn1nnc(-c2ccc(F)cc2)n1 | 13.4
CS(=O)(=O)N1CCCn2nc(CNc3ncccn3)cc2C1 | 4.83
CN1CC2(CCCN(Cc3nnc(-c4ccccc4)o3)CC2)OC1=O (centres undefined) | 0.184
O=C(c1ccccc1C(F)(F)F)N1C[C@@H](CN2CCOCC2)[C@@H](CO)C1 | -3.7
O=C(Nc1ccc(-c2ccn[nH]2)cc1)C1CCCN(Cc2ccoc2)C1 (centres undefined) | -0.16
O=C(O)c1cccc(N2CCC(Oc3cccc(F)c3)CC2)n1 | -44.1
COc1ccc2c(c1)C(C(=O)NCCN1CCOC1=O)CC(=O)N2 (centres undefined) | 8.68
Cn1cnc2cc(C(=O)N3CCC(c4ccccc4C(=O)O)C3)cnc21 (centres undefined) | -8.98
Cc1ccc2c(-c3nc4c([nH]3)CCNC4C(=O)O)cccc2n1 (centres undefined) | -3.15
CS(=O)(=O)NC1CCN(C(=O)c2coc(CN3CCOCC3)c2)CC1 | 3.54
CCN1CCC(Cn2ccc3c(OC)c(OC)ccc3c2=O)C1 (centres undefined) | -4.7
O=C(CCn1cccc1)N1CCc2[nH]nc(COc3ccccc3)c2C1 | 7.54
CN1CCC(N(C)C[C@H]2CC[C@@H](Cc3cccc(O)c3)O2)CC1 | -12.2
Cc1cc2cccc(C(=O)N3CC[C@@H](N)[C@H](O)C3)c2o1 | -0.193
Cc1cc(C)c2nc(CN3CCC(CN)CC3)cc(O)c2c1 | 2.55
CN(C)CCN(C)C1CCN(C(C(=O)O)c2ccc(F)c(Cl)c2)CC1 (centres undefined) | 2.95
CCOCc1nc(CSc2ccncc2)n(C2CCN(C)CC2)n1 | -1.45
CC(=O)CCCC(=O)N(Cc1ccsc1)CC(C)C | -50.3
CCc1ccccc1-c1cc(OC)nc(N)n1 | -3.3
Cc1ncc(CN2CCC(CNS(=O)(=O)C3CC3)C2)cn1 (centres undefined) | 2.84
CN(C)C1CCCN(Cc2cccc(Cn3cccn3)c2)CC1 (centres undefined) | -12.6

Compound | cytotoxicity at 10 µM [%]
Cn1cccc1-c1cc(C(=O)NCCCc2csc(N)n2)[nH]n1 | -8.9
CC1(COc2ccccc2)NCCc2[nH]cnc21 (centres undefined) | -0.254
c1csc(CCC2CCCCN2Cc2noc(C3CC3)n2)c1 (centres undefined) | 0.562
O=C(O)C(c1ccc2c(c1)OCO2)N1CCCC1 (centres undefined) | -3.04
CCNC(=O)N1CCN(Cc2nc3ccccc3[nH]2)[C@@H]2CS(=O)(=O)C[C@@H]21 | 14.1
CN(C)C(=O)C1CCN(Cn2nc(-c3ccc(F)cc3)oc2=O)CC1 | -2.06
O=C(Cc1ccccc1)NCCNCc1cccc(O)c1 | -0.206
Cn1c(C2CC2)nc2c1CCN(Cc1nc(Cc3ccccc3)no1)C2 | -6.37
Cc1cnn(CC(C)NCc2nc(-c3cccs3)no2)c1 (centres undefined) | -7.64
COc1cc(C(=O)NS(=O)(=O)c2cccc(C#N)c2)cc(OC)c1Br | -9.67
Cc1cnn(CCNCc2csc(-c3ccccc3)n2)c1 | -9.48
CCOC(=O)CN(C)C1CCc2ccccc21 (centres undefined) | 0.367
Cc1cc(NC(=O)CCN2CCCCC2Cn2cccn2)no1 (centres undefined) | 2.14
Cc1nc(C2CCCN2C(=O)CCOCc2ccccc2)no1 (centres undefined) | -2.4
Cc1nn(C)c(Cl)c1C1CCCN1C(=O)c1cnn(C)c1C1CC1 (centres undefined) | 1.99
CNC(=O)c1ccc(C(=O)N2CCCC(n3cc(C)cn3)C2)cn1 (centres undefined) | -0.884
Cc1noc(C)c1CN(C)C(=O)NC1CCN(C2CC2)CC1 | -10.1
Cc1cnc(CN(C)C2CCN(CC(=O)Nc3c(C)n[nH]c3C)C2)o1 (centres undefined) | -6.38
CN(C)c1ncccc1CNS(=O)(=O)c1ccccc1F | -4.81
CC(C)(C)c1cn2nc(N3CCC[C@@H]3CO)sc2n1 | 3.64
COCCN1C(=O)CCC12CCC(NCc1cccnc1OC)CC2 (centres undefined) | 8.64
CN(C)CCn1c2c(ccc1=O)CC(NCc1cccnc1)CC2 (centres undefined) | 14.4

Compound | cytotoxicity at 10 µM [%]
CC(=O)NCC(=O)N1CCC2(CC1)NC(=O)CC2c1cccnc1 (centres undefined) | -72.5
CNC(=O)[C@@H]1C[C@H]2CN(Cc3ccc(C)s3)C[C@H]2N1C(C)=O | 2.76
CS(=O)(=O)NCc1nnc2n1CCN(Cc1cccs1)CC2 | -71.7
Cc1ccc(C(=O)N2CCC3(CCN(C(=O)c4cccnc4)C3)CC2)o1 | 0.101
CC(=O)N1CCC2(CC1)COCCN2Cc1ccc(F)cc1 | 5.69
O=C(c1c[nH]cn1)N1CCC(F)(F)C2(CCN(c3ccccn3)C2)C1 (centres undefined) | 11
CC1c2ncc(CN3CCN(C)CC3)n2CCN1Cc1cccnc1 (centres undefined) | -2.12
Cc1cccc(CN2Cc3[nH]nc(COc4cccnc4)c3C2)n1 | 0.288
CCS(=O)(=O)N1CCC2(CCN(Cc3cccc(OC)c3)CC2)CC1 | 2.5
Cc1cccc(N2CC3(CCN(S(=O)(=O)C4CC4)C3)C2)n1 | 3.86
CC(=O)N1CCC2(CC1)CN(C(=O)c1cccnc1)c1ccc(F)cc12 | -108
O=C([C@H]1C[C@H]2OCC[C@H]2N(Cc2ccco2)C1)N1CCCO1 | 8.73
COCCN1CCOCC12CCN(Cc1ccn(C)n1)CC2 | -3.39
CN1[C@H](Cn2cncn2)C[C@@H]2CN(C3CCOCC3)CC[C@@H]21 | 4.56
O=C(O)c1cc2c(nc1-c1ccoc1)CCN(Cc1ccco1)CC2 | -78.9
Cc1cccc(CN2C(=O)C[C@H]3[C@@H]2CCN3Cc2cccs2)n1 | -79.6
CCC1=N[C@@]2(CC[C@@H]3CN(Cc4ccc(C)cc4)C[C@@H]32)C(=O)N1C | -95
CNC(=O)[C@@H](c1ccccc1)N1CCC[C@H]1C(=O)NCc1ccccn1 | 5.62
COCCN1CCC2(CC1)CN(C(=O)C1CC1)c1ccc(F)cc12 | -0.213
CCOCC(=O)N1Cc2nccn2CC(CN2CCCC2)C1 (centres undefined) | -76.3
c1cnc(N2CCOC3(CCN(CC4CCCCC4)CC3)C2)nc1 | 0.256
